PMC2903848 (The FEBS journal, 2010)

Assays:
Th1 cells = assay: Th1 cell IFNγ production by ELISA; type: cell-based, mice; details: 100μM
In short: (§1)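 Balb/c T helper cells isolated by magnetic beads, cultured in RPMI with plate-bound anti-CD3 1μg/mL, anti-CD28 2μg/mL and IL-2. Th1 skewed with rIL-12 5ng/mL and anti-IL-4 10 μg/mL (IFNγ line); Th2 with rIL-4 10 ng/mL and anti-IFNγ 10 μg/mL (IL-4 line). Day-7 cells at 1 × 10^6 cells/mL restimulated with plate-bound anti-CD3 (1μg/mL) for 24 h with compound or DMSO. Supernatant cytokine measured by ELISA; at least three experiments.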

PRMT6 = PRMT6 (Homo sapiens, UniProt Q96LA8); assay: In vitro methylation of GST-GAR by recombinant GST-PRMT6; type: biochemical; details: 30μM compound, GST-GAR substrate
In short: (§2)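 Recombinant GST-PRMT6 or GST-PRMT8 was concentrated on a micron 10 filter and reacted with GST-GAR substrate and [3H]SAM plus 30μM test compound. Reactions were quantified by densitometry. Representative of at least three independent experiments.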

PRMT1/NIP45 interaction = assay: HA-PRMT1/FLAG-NIP45 coimmunoprecipitation in 293T cells; type: cell-based; details: 293T cells transfected with HA-PRMT1 and FLAG-NIP45; 100μM (Adox 20μM)
In short: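 293T cells were co-transfected (Fugene HD) with HA-PRMT1 and FLAG-NIP45 vectors, then treated with DMSO, test compound (100μM) or Adox (20μM). Lysates in 100 mM NaCl, 50 mM TRIS pH 7.5, 0.1% TX-100 buffer were immunoprecipitated with anti-HA agarose and blotted for FLAG, then reprobed for HA. FLAG/HA association was quantified versus DMSO; three experiments.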

PRMT8 = PRMT8 (Homo sapiens, UniProt Q9NR22); assay: In vitro methylation of GST-GAR by recombinant GST-PRMT8; type: biochemical; details: 30μM compound, GST-GAR substrate
In short: as §2

[1] = tested on: IL-4 promoter (−760 to +68) in Jurkat cells; assay: IL-4 promoter luciferase reporter in Jurkat cells; type: cell-based, human; details: 18hrs pretreatment then 6hr PMA/Ionomycin, 100μM (Adox 20μM)
In short: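 Jurkat cells in RPMI, electroporated (280V, 975μF) with IL-4 promoter luciferase reporter (3μg) plus thymidine kinase-driven Renilla luciferase (10ng) as internal control. Compounds in DMSO, vehicle control DMSO; 18 h pretreatment, then 6 h stimulation with 50 ng/mL PMA plus ionomycin. Dual luciferase read-out, firefly normalised to Renilla. At least three independent experiments.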

PRMT1 [2] = assay: HA-PRMT1/FLAG-PRMT1 coimmunoprecipitation; details: 100μM during coimmunoprecipitation
In short: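 HA-PRMT1 and FLAG-PRMT1 were expressed in separately transfected 293T cells. Equal volumes of the two lysates were mixed and incubated with DMSO or test compound (100μM) during the anti-HA agarose immunoprecipitation. Blots were probed with anti-FLAG. As a specificity control, IPs from vector-only cells were incubated with FLAG-NIP45 lysates.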

Th2 cells = assay: Th2 cell IL-4 production by ELISA; type: cell-based, mice; details: 100μM
In short: as §1

PRMT5 = PRMT5 (Homo sapiens, UniProt O14744); type: biochemical; details: PRMT5 immunoprecipitated from 293T cells, MBP as substrate
In short: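 PRMT5, or an isotype-control IP, was immunoprecipitated from 293 cell extracts and used in in vitro methylation reactions with MBP substrate at the indicated test compound concentrations. Reaction inputs were checked by immunoblotting with PRMT5 antisera. Representative of at least three independent experiments.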

[3] = target: T1, recombinant human GST-PRMT4 (Homo sapiens, UniProt Q86X55); assay: In vitro methylation of histone 3 by recombinant GST-PRMT4; type: biochemical; details: read-out: PRMT4 IC50; recombinant human GST-PRMT4, histone 3 as substrate
T1 sequence (Q86X55 1-608): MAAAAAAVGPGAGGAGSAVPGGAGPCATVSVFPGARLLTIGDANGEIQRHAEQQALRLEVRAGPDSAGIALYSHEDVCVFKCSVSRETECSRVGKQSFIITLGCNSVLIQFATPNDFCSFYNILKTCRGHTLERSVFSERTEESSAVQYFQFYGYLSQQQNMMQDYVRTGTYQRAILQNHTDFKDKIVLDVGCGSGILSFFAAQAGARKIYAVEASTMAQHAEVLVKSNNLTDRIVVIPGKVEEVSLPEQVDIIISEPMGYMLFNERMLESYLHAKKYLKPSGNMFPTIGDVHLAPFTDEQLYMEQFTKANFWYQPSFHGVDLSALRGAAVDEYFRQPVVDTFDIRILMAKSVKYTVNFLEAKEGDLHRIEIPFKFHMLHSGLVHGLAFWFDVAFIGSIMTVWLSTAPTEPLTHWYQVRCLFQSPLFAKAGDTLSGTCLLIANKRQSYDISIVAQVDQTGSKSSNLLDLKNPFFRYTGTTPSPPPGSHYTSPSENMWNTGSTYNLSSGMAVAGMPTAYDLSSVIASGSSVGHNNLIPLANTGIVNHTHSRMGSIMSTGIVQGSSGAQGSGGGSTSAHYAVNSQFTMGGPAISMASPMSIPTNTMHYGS
In short: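 Recombinant human GST-PRMT4 methylated recombinant histone 3 in the presence of [3H]SAM and increasing concentrations of test compound. Methylation was quantified by densitometry, and IC50 was calculated by linear regression. Representative of at least three independent experiments.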

recombinant hPRMT1 = details: read-out: PRMT1 IC50; reported value using recombinant hPRMT1 and GST-Npl3 as substrate; cited from earlier work
[4] = tested on: H3R17 methylation in 293T cells; assay: Cellular H3R17 methylation immunoblot in 293T cells; type: cell-based; details: 293T cells over treatment period (data not shown)
In short: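 293T cells grown in DMEM were treated for 24 hrs with DMSO vehicle, test compound (100μM or 300μM) or Adox (20μM). Histone extracts were immunoblotted with anti-histone 3 dimethylarginine 17 antibody. Methylation was quantified relative to vehicle-treated samples. Toxicity was followed over the treatment period. Three independent experiments.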

T helper cells [5] = assay: T helper cell proliferation; type: cell-based, mice; details: anti-CD3 stimulated T helper cells, MTS assay
T helper cells [6] = assay: Viability of T helper cells; type: cell-based; details: T helper cells, 100 μM
[7] = Viability of T helper cells; type: cell-based; details: Balb/c, mouse, primary T helper cells
PRMT1 [8] = target: PRMT1 (Rattus norvegicus, UniProt Q63009); assay: UV crosslinking of [3H]SAM to GST-PRMT1; type: binding; details: 100μM inhibitor, 20μM [3H]SAM
Sequence of PRMT1 (Rattus norvegicus, UniProt Q63009) (Q63009 whole entry): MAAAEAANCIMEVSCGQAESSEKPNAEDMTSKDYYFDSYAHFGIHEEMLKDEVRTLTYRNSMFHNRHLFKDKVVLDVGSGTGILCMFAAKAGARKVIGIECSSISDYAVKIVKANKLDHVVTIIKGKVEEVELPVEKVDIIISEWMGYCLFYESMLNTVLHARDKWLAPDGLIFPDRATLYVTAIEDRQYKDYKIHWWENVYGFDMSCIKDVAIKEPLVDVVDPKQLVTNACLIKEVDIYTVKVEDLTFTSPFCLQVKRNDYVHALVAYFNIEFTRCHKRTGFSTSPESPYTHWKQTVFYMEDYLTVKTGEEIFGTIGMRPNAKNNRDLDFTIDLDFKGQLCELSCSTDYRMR

Sequence of PRMT5 (O14744 whole entry): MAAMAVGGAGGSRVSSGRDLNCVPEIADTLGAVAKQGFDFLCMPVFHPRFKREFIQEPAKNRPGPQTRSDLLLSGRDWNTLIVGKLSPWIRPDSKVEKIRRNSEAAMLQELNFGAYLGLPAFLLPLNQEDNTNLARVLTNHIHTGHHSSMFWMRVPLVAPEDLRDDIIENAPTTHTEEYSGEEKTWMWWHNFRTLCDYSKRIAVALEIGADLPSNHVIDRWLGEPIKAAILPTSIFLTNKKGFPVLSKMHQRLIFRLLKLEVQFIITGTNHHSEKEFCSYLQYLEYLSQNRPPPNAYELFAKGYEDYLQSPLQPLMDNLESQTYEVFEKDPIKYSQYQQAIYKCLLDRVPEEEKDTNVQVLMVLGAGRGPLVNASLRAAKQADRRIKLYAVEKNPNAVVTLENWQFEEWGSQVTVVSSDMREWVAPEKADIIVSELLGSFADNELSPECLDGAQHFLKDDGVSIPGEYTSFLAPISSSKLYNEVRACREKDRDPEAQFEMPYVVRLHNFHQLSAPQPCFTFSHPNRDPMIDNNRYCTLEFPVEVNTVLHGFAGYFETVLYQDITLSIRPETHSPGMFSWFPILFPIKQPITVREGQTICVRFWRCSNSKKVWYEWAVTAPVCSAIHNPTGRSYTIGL
Sequence of PRMT5 (Q9BQA1 whole entry partner): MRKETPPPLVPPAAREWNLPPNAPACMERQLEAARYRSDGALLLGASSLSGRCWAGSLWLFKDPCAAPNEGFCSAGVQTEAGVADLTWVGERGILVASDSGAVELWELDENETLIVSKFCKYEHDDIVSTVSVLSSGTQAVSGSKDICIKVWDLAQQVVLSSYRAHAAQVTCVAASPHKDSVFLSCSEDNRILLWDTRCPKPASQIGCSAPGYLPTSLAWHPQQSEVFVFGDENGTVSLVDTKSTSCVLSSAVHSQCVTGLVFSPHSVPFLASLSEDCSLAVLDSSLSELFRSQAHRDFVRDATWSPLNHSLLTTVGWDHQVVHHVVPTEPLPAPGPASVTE
Sequence of PRMT8 (Q9NR22 whole entry, species assumed): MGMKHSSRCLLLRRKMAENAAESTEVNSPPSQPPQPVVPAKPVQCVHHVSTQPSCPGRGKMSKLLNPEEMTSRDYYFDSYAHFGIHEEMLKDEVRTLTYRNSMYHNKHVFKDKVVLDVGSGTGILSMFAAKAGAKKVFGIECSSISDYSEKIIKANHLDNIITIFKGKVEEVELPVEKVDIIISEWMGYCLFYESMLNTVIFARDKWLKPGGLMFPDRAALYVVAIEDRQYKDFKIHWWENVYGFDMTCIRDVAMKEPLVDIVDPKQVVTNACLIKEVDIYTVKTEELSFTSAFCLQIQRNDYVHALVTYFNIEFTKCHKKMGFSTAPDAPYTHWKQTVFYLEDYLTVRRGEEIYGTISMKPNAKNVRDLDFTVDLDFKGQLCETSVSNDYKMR
Sequence of PRMT6 (Q96LA8 whole entry, species assumed): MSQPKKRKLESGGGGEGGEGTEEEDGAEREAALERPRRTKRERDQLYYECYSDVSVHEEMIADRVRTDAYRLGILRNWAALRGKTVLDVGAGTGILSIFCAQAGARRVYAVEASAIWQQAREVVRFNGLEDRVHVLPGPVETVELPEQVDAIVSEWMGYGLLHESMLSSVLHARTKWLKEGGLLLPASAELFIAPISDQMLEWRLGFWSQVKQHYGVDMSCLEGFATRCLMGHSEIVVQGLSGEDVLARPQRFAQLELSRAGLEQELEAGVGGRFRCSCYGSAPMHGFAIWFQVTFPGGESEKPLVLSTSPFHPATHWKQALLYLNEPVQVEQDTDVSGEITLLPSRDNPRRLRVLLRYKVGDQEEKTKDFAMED

In the case of `O=C(Nc1ccc2c(O)cc(S(=O)(=O)O)cc2c1)Nc1ccc2c(O)cc(S(=O)(=O)O)cc2c1` [AMI-1], the “reduction of Th1 IFNγ production” value (Th1 cells; anti-CD3 stimulated Th1 cells, ELISA) is reported as “less than 40%”, the “inhibition of GST-GAR methylation by PRMT6” value (PRMT6) is reported as “less effective” and the “effect on PRMT1/NIP45 association” value (PRMT1/NIP45 interaction) is reported as “interfered with the NIP45 and PRMT1 interaction”. For the same molecule, the “inhibition of GST-GAR methylation by PRMT8” value (PRMT8) was “less effective”, the “effect on IL-4 promoter reporter activity” value [1] was “decreased promoter activity” and the “effect on HA-PRMT1/FLAG-PRMT1 interaction (oligomerization)” value (PRMT1 [2]) was “did not interfere with the interaction”. The “reduction of Th2 IL-4 levels” value (Th2 cells; anti-CD3 stimulated Th2 cells, ELISA) was “less than 40%”, the “inhibition of PRMT5 activity” value (PRMT5) was “ineffective” and the IC50 [3] was 170 ± 10.7 µM. The IC50 (recombinant hPRMT1) was 8.8 µM.
With `Nc1ncnc2c1ncn2C(C=O)OC(C=O)CO` (centres unmarked) [Adox, adenosine dialdehyde] the “effect on PRMT1/NIP45 association” value (PRMT1/NIP45 interaction) was “reduced the association”, the “effect on IL-4 promoter reporter activity” value [1] was “greatly diminished” and the cellular toxicity [4] was “no cellular toxicity”.
With `CSC[C@H]1O[C@@H](n2cnc3c(N)ncnc32)[C@H](O)[C@@H]1O` [MTA, methylthioadenosine] the “effect on IFNγ production” value (Th1 cells; Th1 cells) was “diminished”, the “effect on T helper cell proliferation” value (T helper cells [5]) was “inhibited T cell proliferation” and the “% apoptotic” value (T helper cells [6]) was 4.9%. For the same molecule, the “% necrotic” value (T helper cells [6]) was 4.2%, the viability at 100 µM [7] was 90.9% and the “effect on IL-4 production” value (Th2 cells; Th2 cells) was “diminished”.
In the case of `Nc1ncnc2c1ncn2[C@@H]1O[C@H](C[C@@H](N)CC[C@H](N)C(=O)O)[C@@H](O)[C@H]1O` [sinefungin], the “competition for SAM binding to PRMT1” value (PRMT1 [8]) is reported as “competitive with SAM for binding”.
